An excerpt weighted towards active compounds, which were near 3.7% of everything screened.
KCNQ1 pot: potentiators or activators of human KCNQ1 potassium channel | P51787 | CHO-K1 KCNQ1, thallium flux FluxOR fluorescence; hits give high values | B-score at 10 µM | actives 0.35% (n = 310,000);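 active = fluorescence ratio B-score, a plate-corrected score, at least three library SD, with initial intensity B-score within 5 SD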
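Schedule – 37 °C overnight plating, 90-min dark dye load, 20-min compound pretreatment · System – stable KCNQ1 CHO-K1 line · Probe or stimulus – thallium- and potassium-containing depolarizing buffer · Measured by – kinetic FluxOR fluorescence, 10 s baseline plus 110 s post-stimulus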
KCNK9 inh: human KCNK9 channel inhibition; actives 1.2% (n = 310,000); HEK293 KCNK9, FluxOR thallium flux fluorescence; hits give low values; Q9NPC2; B-score at 10 µM;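 active = ratio B-score over 3 SD below the library mean, with starting fluorescence within 5 SD of its mean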;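 also: negative B-score means less thallium flux so channel inhibition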
Target sequence (Q9NPC2 whole entry, looked up): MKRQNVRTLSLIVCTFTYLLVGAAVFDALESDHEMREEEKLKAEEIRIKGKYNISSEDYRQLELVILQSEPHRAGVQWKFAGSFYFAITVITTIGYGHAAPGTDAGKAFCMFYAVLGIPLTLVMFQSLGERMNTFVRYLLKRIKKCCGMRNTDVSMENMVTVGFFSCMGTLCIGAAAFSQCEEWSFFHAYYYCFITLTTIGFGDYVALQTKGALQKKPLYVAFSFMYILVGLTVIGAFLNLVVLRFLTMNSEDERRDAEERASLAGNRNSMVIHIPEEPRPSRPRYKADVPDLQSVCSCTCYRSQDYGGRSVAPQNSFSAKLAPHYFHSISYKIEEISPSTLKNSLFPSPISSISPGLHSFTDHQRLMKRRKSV
KCNQ1 inh: inhibitors of human KCNQ1 potassium channel | CHO-K1 KCNQ1, FluxOR thallium flux fluorescence; hits give high values | B-score at 10 µM | actives 1.3% (n = 310,000);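 active = compounds whose thallium flux B-score, printed positive for inhibition, exceeds three library SD while starting fluorescence stays within three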;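 also: channel opened by potassium depolarization with thallium stimulus after 20 min compound exposure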
hERG rescue: shields human hERG channel from block by proarrhythmic agents; Q12809; actives 0.51% (n = 310,000); CHO-hERG, FluxOR thallium flux, dofetilide IC70 present; activation (rescue from dofetilide block), less the hit threshold, % at 10 µM;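 active = activation above the mean of controls blocked by dofetilide plus 5 SD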;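 also: thallium influx through hERG after potassium depolarization seen as dye fluorescence rise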
KCNK3 inh: human KCNK3 channel inhibition, primary screen; B-score at 10 µM; CHO-KCNK3 thallium flux, FluxOR fluorescence; hits give low values; actives 0.84% (n = 340,000);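 active = B-score under library mean minus 4 SD, starting fluorescence ratio at most library mean plus 5 SD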;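 also: more negative B-score means stronger inhibition of thallium flux through KCNK3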
Kir21 block: blocks the mouse Kir2.1 inward-rectifier potassium channel; HEK293-Kir2.1, FluxOR thallium flux fluorescence; hits give low values; B-score at 10 µM; actives 0.85% (n = 310,000); AID 1672;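 active = fluorescence ratio B-score at or below minus 3 SD of library scores, with starting-brightness B-score within 2 SD, cut at about -4.2 in these data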;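 also: channel flux triggered by added potassium and thallium sulfate stimulus; B-score of peak minus minimum fluorescence over baseline after thallium stimulus; more negative B-score means stronger Kir2.1 block with less thallium influx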
A number is an active result; – = inactive; · = not tested or not shown.

SMILES | KCNQ1 pot | KCNK9 inh | KCNQ1 inh | hERG rescue | KCNK3 inh | Kir21 block
CN1CCN(c2ccc(NC(=O)c3ccc(Br)o3)cc2)CC1 | 13 | – | – | – | – | –
C(#CCN1CCC(Cc2ccccc2)CC1)COCCOCc1ccccc1 | – | – | – | – | – | -5.05
Cc1ccccc1S(=O)(=O)NC(=NCc1ccc(F)cc1)c1ccccc1 | · | · | · | · | -9.26 | ·
COc1ccc(NC(=O)CN2CCN(c3ccccc3C)CC2)cc1 | – | – | – | – | – | –
O=C(NCc1ccco1)C(=O)NCC(c1ccco1)N1CCOCC1 (configuration not stated) | – | – | – | – | – | –
COc1cc(/C=C2\C(=O)ON=C2c2ccc(Cl)cc2)ccc1O | – | – | – | – | – | -4.8
CC1(C)CC(=O)C=C(c2cccc3c2oc2ccccc23)C1 | – | – | 6 | – | – | –
CCOc1ccc(NC(=O)c2ccc(N)cc2)cc1 | 11 | – | – | – | – | –
CC(C)NCC(O)COc1cccc2ccccc12 (configuration not stated) | – | – | – | – | – | –
Cc1ccc(S(=O)(=O)N2CC(C)N(C(=O)N3CCOCC3)C2)cc1 (configuration not stated) | – | – | – | – | – | –
O=C1NC(=O)/C(=C/c2ccc(-c3cccc([N+](=O)[O-])c3)o2)S1 | – | – | 12 | – | – | –
COc1nccnc1NS(=O)(=O)c1ccc(NC(=S)NC(=O)c2ccccc2F)cc1 | 8 | – | – | – | – | –
CC(C)CCN1CCN(C2CCN(c3ccccc3)CC2)CC1CCO (configuration not stated) | – | – | – | – | – | –
CC(=O)Nc1ccc(Sc2ccccc2C(=O)O)cn1 | – | – | – | – | – | –
CCOC(=O)N1CCC(NC(=O)CSc2cc(=O)n(CC)c3ccccc23)CC1 | – | -7.1 | – | – | – | –
CC(C)N(C(=O)Cn1cc(S(=O)(=O)CC(=O)NCc2ccc(F)cc2)c2ccccc21)C(C)C | – | – | – | – | – | –
COc1ccc(C(=O)COC(=O)c2cc(S(=O)(=O)NCc3ccccc3)ccc2O)cc1 | – | – | – | – | – | –
N#Cc1ccccc1NC(=O)CN1CCN(c2ccccn2)CC1 | – | – | – | – | – | –
COc1cccc(NC(=O)CSc2c3c(nc4ccccc24)CCCC3)c1 | – | – | – | – | – | -5.8
CN1CCN(C2=Cc3cc(Cl)ccc3Sc3cc(F)ccc32)CC1 | – | – | – | – | – | –
COc1ccc(C(=O)NC(=S)N(Cc2ccccc2)Cc2ccccc2)cc1 | 85 | – | – | 33 | – | –
COc1ccc(-c2cc(C(=O)OCC(=O)NC(C)C)c3ccccc3n2)cc1 | – | – | – | – | – | -4.4
Cc1ccc(NC(=O)C(Nc2ccccc2)c2ccccc2)cc1 (configuration not stated) | – | – | – | – | – | –
COc1ccc(CC(=O)NCc2nn(-c3ccccc3)nc2C)cc1OC | – | – | – | – | – | –
O=c1nc2onnc2c(C=NO)[nH]1 | · | · | · | · | – | ·
SMILES | KCNQ1 pot | KCNK9 inh | KCNQ1 inh | hERG rescue | KCNK3 inh | Kir21 block
Cc1cc(N2CCN(C)CC2)nc(N2CCOCC2)n1 | – | – | – | 8.0 | – | –
CC(=O)c1ccc(NC(=O)N2CCCC(C(=O)c3ccc4c(c3)OCO4)C2)cc1 (configuration not stated) | – | – | – | – | – | –
CN(NS(=O)(=O)c1ccc(Cl)cc1)c1nc(C(F)(F)F)nc2ccccc12 | – | -7.6 | – | – | – | –
COc1cc(NC(=O)c2cc3cccc(OC)c3o2)cc(C(=O)Nc2cccc(C(F)(F)F)c2)c1 | – | – | 7 | – | – | –
Cn1c(N)c(C(=O)c2ccc(Cl)cc2)c(=O)n(C)c1=O | – | – | – | – | – | –
O=[N+]([O-])c1ccc(NC(=S)NCCc2ccccc2)cc1 | – | – | 6 | – | – | –
O=C(Nc1ccc(C(=O)N2CCOCC2)cc1)c1cccc([N+](=O)[O-])c1 | – | – | – | – | – | –
Clc1ccc(-c2csc(N3CCc4ccccc4C3)n2)cc1 | 10 | – | – | – | – | –
CCOC(=O)Cc1csc(NC(=S)NC(=O)c2ccccc2Br)n1 | 17 | – | – | 15 | – | –
CCC1CCCCN1C(=S)NC(=O)c1ccc([N+](=O)[O-])cc1 (configuration not stated) | 18 | – | – | 16 | – | –
CC(C)(C)C1(O)CC(C(F)(F)F)=NN1C(=O)Cc1ccc([N+](=O)[O-])cc1 (configuration not stated) | 12 | – | – | – | – | –
O=C(NC(=S)N(Cc1ccccc1)Cc1ccccc1)c1ccccc1F | 13 | – | – | 16 | – | –
CCOC(=O)C(=NCCCN(C)C)NNc1ccc(Br)cc1 | – | – | – | – | – | –
O=C(CSc1ccc(-c2ccc(F)cc2)nn1)N1CCCc2ccccc21 | – | – | – | – | – | –
O=C(CCn1c(=O)c2sccc2n(CC(=O)OCc2ccccc2)c1=O)NCc1ccccc1 | – | – | – | 5.2 | – | –
CC(=O)O/N=C/c1c(C)c(C=O)n2ccccc12 | – | – | – | – | – | –
CCN1CCN(Cc2ccc(NC(=O)c3cc(NC(=O)c4cncc(-c5cccs5)c4)cc(OC)c3)cc2C(F)(F)F)CC1 | – | – | 8 | – | · | –
Cc1ccccc1N(C(=O)c1cccs1)c1nc2ccccc2s1 | – | – | 7 | – | – | –
Cc1ccc(Cn2c(=N)n(CC(O)c3ccco3)c3ccccc32)cc1 (configuration not stated) | – | – | – | – | – | -5
COc1cccc(CC(=O)OC(C)C(=O)Nc2ncc(Cl)cc2Cl)c1 (configuration not stated) | – | – | – | – | – | -4.5
O=C1NC(=S)S/C1=C\c1cc2ccccc2nc1N1CCCCC1 | – | – | – | – | – | –
Cc1ccc(C(C)NC(=S)NC2CCCCC2)c(C)c1 (configuration not stated) | – | – | – | – | – | –
COc1cccc(NC(=O)C2(S(=O)(=O)c3ccc(Cl)cc3)CC2)c1 | – | – | – | – | – | –
COc1ccc(S(=O)(=O)Oc2ccc(C(=S)N3CCOCC3)cc2OC)cc1 | – | – | – | – | – | –
CC(C)=CCc1cc2c(=O)c3c(O)c4c(cc3oc2c(O)c1O)OC(C)C4(C)C (configuration not stated) | – | – | 6 | – | · | –
CCCCOc1ccc(SCCCN2CCOCC2)cc1 | · | · | · | · | – | ·
O=C(NCc1ccccn1)C1CCN(Cc2cccc(OCc3ccccc3)c2)CC1 | 8 | – | – | – | – | –
Cc1cc(=O)oc2cc(OCC(=O)N3CCCC3)c(Cl)cc12 | · | · | · | · | – | ·
CCOC(=O)C1CCN(S(=O)(=O)c2ccc(OCC(=O)OC)cc2)CC1 | – | – | – | – | – | –
CCNc1nc(NC(C)C)nc(N(C#N)Cc2ccccc2)n1 | – | -7.3 | – | – | – | –

Screening results as filed in PubChem BioAssay.
